From ChEMBL document CHEMBL1806364, “Discovery of vinylogous carbamates as a novel class of β-ketoacyl-acyl carrier protein synthase III (FabH) inhibitors” (Bioorg Med Chem, 2011) come the findings set out here.

Data set [1] relates to Escherichia coli. Kind of data set: Antibacterial activity against Escherichia coli after 24 hrs by MTT assay. It is filed as functional. The method in brief:
(§1)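 Broth microdilution in Mueller-Hinton medium. Compound stock 100 µg/mL in DMSO, serially diluted into medium. Inoculum about 10⁵ cfu/mL, incubated 37 °C for 24 h. After visual MIC reading, MTT (2 mg/mL in PBS pH 7.4) added, 4–5 h at room temperature. Dye extracted with isopropanol containing 5% 1 mol/L HCl for 12 h, OD read at 550 nm.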
(In general: Tetrazolium dyes change colour on reduction, which living cells bring about.)

In data set [2] the test system is Pseudomonas fluorescens. Kind of data set: Antibacterial activity against Pseudomonas fluorescens after 24 hrs by MTT assay. It is filed as functional. The method, boiled down:
as §1

Data set [3] relates to Bacillus subtilis. The experiment in a line: Antibacterial activity against Bacillus subtilis after 24 hrs by MTT assay. It is filed as functional. The method in brief:
as §1

Data set [4] deals with Staphylococcus aureus. The experiment in a line: Antibacterial activity against Staphylococcus aureus after 24 hrs by MTT assay. It is filed as functional. The method, boiled down: as §1
In data set [5] the target is T1, 3-oxoacyl-[acyl-carrier-protein] synthase 3 (Escherichia coli, UniProt C3TDZ2).
T1 sequence (C3TDZ2 whole entry): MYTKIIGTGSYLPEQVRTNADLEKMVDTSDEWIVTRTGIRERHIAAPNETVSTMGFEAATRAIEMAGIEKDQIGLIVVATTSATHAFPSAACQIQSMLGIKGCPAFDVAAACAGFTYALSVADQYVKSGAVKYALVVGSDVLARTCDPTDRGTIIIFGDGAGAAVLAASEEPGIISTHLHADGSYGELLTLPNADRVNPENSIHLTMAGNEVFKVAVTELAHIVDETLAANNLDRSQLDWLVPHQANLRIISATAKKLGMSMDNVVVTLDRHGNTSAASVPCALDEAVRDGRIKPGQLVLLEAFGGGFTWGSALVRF
Kind of data set: Inhibition of Escherichia coli FabH expressed in Escherichia coli DH10B cells assessed as incorporation of 3[H] after 25 mins by liquid scintillation. The method, boiled down:
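Native E. coli FabH overexpressed from pET30 in DH10B cells and purified by Q-Sepharose, MonoQ and hydroxyapatite chromatography. Reaction mix contains 0.25 mM MgCl₂, acetyl-CoA, 0.5 mM NADH and 0.5 mM NADPH, run 25 min. Stopped with ice-cold 50% TCA, protein pelleted, washed with 10% TCA, dissolved in 0.5 M NaOH. Incorporated ³H counted by liquid scintillation. DMSO at most 2% final; IC50 determined.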

A short description of data set [6]: Toxicity in erythrocytes assessed as hemolytic activity. It is filed as cell-based. The following applies: erythrocyte.

The MIC is the least concentration at which growth counts as inhibited. The low end stands for inhibition by little substance, the high end for a need for much substance. Broadly, the IC50 is the point on the concentration scale where inhibition reaches its midpoint.

In brackets after ≈: the same amount, converted by molar mass.

In the case of `CCOC(=O)/C(=C\Nc1ccc(Cl)cc1)c1ccc(OCc2ccccc2)cc1`, the MIC is 12.5 µg/mL (≈ 30.6 µM) in data set [1], 6.25 µg/mL (≈ 15.3 µM) in data set [2], 25 µg/mL (≈ 61.3 µM) in data set [3] and 25 µg/mL (≈ 61.3 µM) in data set [4].
As to `CCOC(=O)/C(=C/Nc1ccc(Cl)cc1)c1ccc(OCc2ccccc2)cc1`, the MIC in data set [1] was 25 µg/mL (≈ 61.3 µM); in data set [2] it was 25 µg/mL (≈ 61.3 µM); in data set [3] it was 25 µg/mL (≈ 61.3 µM); in data set [4], more than 50 µg/mL.
For the compound `CCOC(=O)/C(=C\Nc1ccc(Cl)cc1Cl)c1ccc(OCc2ccccc2)cc1`, the MIC in data set [1], in data set [2], in data set [3] and in data set [4] was 25 µg/mL (≈ 56.5 µM) in each case.
Regarding `CCOC(=O)/C(=C/Nc1ccc(Cl)cc1Cl)c1ccc(OCc2ccccc2)cc1`, the MIC is 25 µg/mL (≈ 56.5 µM) in data set [1], 25 µg/mL (≈ 56.5 µM) in data set [2], more than 50 µg/mL in data set [3] and more than 50 µg/mL in data set [4].
Consider `CCOC(=O)/C(=C\Nc1ccc(Br)cc1)c1ccc(OCc2ccccc2)cc1`, for which the MIC in data set [1] was determined as 1.56 µg/mL (≈ 3.45 µM); in data set [2], 1.56 µg/mL (≈ 3.45 µM); in data set [3], 50 µg/mL (≈ 111 µM); in data set [4] it was 25 µg/mL (≈ 55.3 µM). The IC50 in data set [5] was 3.3 µM. In addition, the LC30 in data set [6] was more than 10000 µg/mL.
`CCOC(=O)/C(=C/Nc1ccc(Br)cc1)c1ccc(OCc2ccccc2)cc1`: the MIC in data set [1], in data set [2], in data set [3] and in data set [4] was more than 50 µg/mL throughout. Besides, the IC50 in data set [5] was 43 µM. Moreover, the LC30 in data set [6] is more than 10000 µg/mL.
As for `CCOC(=O)/C(=C\Nc1ccc(C)cc1)c1ccc(OCc2ccccc2)cc1`, the MIC worked out at 0.78 µg/mL (≈ 2.01 µM) in data set [1], 1.56 µg/mL (≈ 4.03 µM) in data set [2], 25 µg/mL (≈ 64.5 µM) in data set [3] and 25 µg/mL (≈ 64.5 µM) in data set [4]. For the same compound, the IC50 in data set [5] came out at 2.6 µM. Besides, the LC30 in data set [6] was more than 10000 µg/mL.
In the case of `CCOC(=O)/C(=C/Nc1ccc(C)cc1)c1ccc(OCc2ccccc2)cc1`, the MIC in data set [1], in data set [2], in data set [3] and in data set [4] was more than 50 µg/mL each time.
On to `CCOC(=O)/C(=C\Nc1ccc(Br)cc1Br)c1ccc(OCc2ccccc2)cc1`, for which the MIC in data set [1] turned out to be 12.5 µg/mL (≈ 23.5 µM); in data set [2], 12.5 µg/mL (≈ 23.5 µM); in data set [3], 25 µg/mL (≈ 47.1 µM); in data set [4], 25 µg/mL (≈ 47.1 µM). In data set [5], the IC50 was 24 µM. Further, the LC30 in data set [6] was more than 10000 µg/mL.
With `CCOC(=O)/C(=C/Nc1ccc(Br)cc1Br)c1ccc(OCc2ccccc2)cc1`, the MIC was determined as 3.13 µg/mL (≈ 5.89 µM) in data set [1], 12.5 µg/mL (≈ 23.5 µM) in data set [2], 12.5 µg/mL (≈ 23.5 µM) in data set [3] and 12.5 µg/mL (≈ 23.5 µM) in data set [4].
Consider `CCOC(=O)/C(=C\Nc1ccccc1Cl)c1ccc(OCc2ccccc2)cc1`, for which the MIC in data set [1] was 12.5 µg/mL (≈ 30.6 µM); in data set [2], 25 µg/mL (≈ 61.3 µM); in data set [3] it was more than 50 µg/mL; in data set [4], more than 50 µg/mL. The IC50 in data set [5] came out at 28 µM. Moreover, the LC30 in data set [6] was more than 10000 µg/mL.
Consider `CCOC(=O)/C(=C/Nc1ccccc1Cl)c1ccc(OCc2ccccc2)cc1`, for which the MIC in data set [1] is 25 µg/mL (≈ 61.3 µM); in data set [2], more than 50 µg/mL; in data set [3], 25 µg/mL (≈ 61.3 µM); in data set [4], 12.5 µg/mL (≈ 30.6 µM).
In the case of `CCOC(=O)/C(=C\Nc1ccc(F)cc1)c1ccc(OCc2ccccc2)cc1`, the MIC in data set [1] was 3.12 µg/mL (≈ 7.98 µM); in data set [2], 3.12 µg/mL (≈ 7.98 µM); in data set [3], 25 µg/mL (≈ 63.9 µM); in data set [4], more than 50 µg/mL. In addition, the 50% inhibitory concentration (IC50) in data set [5] stood at 8.2 µM. Besides, the LC30 in data set [6] was more than 10000 µg/mL.
In the case of `CCOC(=O)/C(=C/Nc1ccc(F)cc1)c1ccc(OCc2ccccc2)cc1`, the MIC turned out to be 6.25 µg/mL (≈ 16 µM) in data set [1], 12.5 µg/mL (≈ 31.9 µM) in data set [2], 25 µg/mL (≈ 63.9 µM) in data set [3] and 12.5 µg/mL (≈ 31.9 µM) in data set [4].
With `CCOC(=O)/C(=C\Nc1ccc(F)cc1F)c1ccc(OCc2ccccc2)cc1`, the MIC in data set [1] is 6.25 µg/mL (≈ 15.3 µM); in data set [2] it was 12.5 µg/mL (≈ 30.5 µM); in data set [3], more than 50 µg/mL; in data set [4] it was more than 50 µg/mL.
Turning to `CCOC(=O)/C(=C/Nc1ccc(F)cc1F)c1ccc(OCc2ccccc2)cc1`, the MIC in data set [1] stood at 25 µg/mL (≈ 61.1 µM); in data set [2], 25 µg/mL (≈ 61.1 µM); in data set [3], 12.5 µg/mL (≈ 30.5 µM); in data set [4], 12.5 µg/mL (≈ 30.5 µM).
In the case of `CCOC(=O)/C(=C\Nc1ccc(C(C)C)cc1)c1ccc(OCc2ccccc2)cc1`, the MIC in data set [1] turned out to be 3.12 µg/mL (≈ 7.52 µM); in data set [2], 3.12 µg/mL (≈ 7.52 µM); in data set [3] it was 25 µg/mL (≈ 60.2 µM); in data set [4], 12.5 µg/mL (≈ 30.1 µM).
Regarding `CCOC(=O)/C(=C/Nc1ccc(C(C)C)cc1)c1ccc(OCc2ccccc2)cc1`, the MIC in data set [1] was found to be 6.25 µg/mL (≈ 15 µM); in data set [2], 6.25 µg/mL (≈ 15 µM); in data set [3], 12.5 µg/mL (≈ 30.1 µM); in data set [4], 25 µg/mL (≈ 60.2 µM). The IC50 in data set [5] amounted to 8.5 µM. The LC30 in data set [6] is more than 10000 µg/mL.
Turning to `CCOC(=O)/C(=C\Nc1ccc([N+](=O)[O-])cc1)c1ccc(OCc2ccccc2)cc1`, the MIC in data set [1] was 3.12 µg/mL (≈ 7.47 µM); in data set [2], 6.25 µg/mL (≈ 14.9 µM); in data set [3] it was more than 50 µg/mL; in data set [4], more than 50 µg/mL.
Regarding `CCOC(=O)/C(=C/Nc1ccc([N+](=O)[O-])cc1)c1ccc(OCc2ccccc2)cc1`, the MIC in data set [1], in data set [2], in data set [3] and in data set [4] was more than 50 µg/mL each time.
For `CCOC(=O)/C(=C\Nc1ccccc1F)c1ccc(OCc2ccccc2)cc1`, the MIC in data set [1] was 12.5 µg/mL (≈ 31.9 µM); in data set [2], 25 µg/mL (≈ 63.9 µM); in data set [3], more than 50 µg/mL; in data set [4], 25 µg/mL (≈ 63.9 µM).
As to `CCOC(=O)/C(=C/Nc1ccccc1F)c1ccc(OCc2ccccc2)cc1`, the MIC in data set [1] was 25 µg/mL (≈ 63.9 µM); in data set [2], more than 50 µg/mL; in data set [3] it was more than 50 µg/mL; in data set [4], more than 50 µg/mL.
As for `CCOC(=O)/C(=C\Nc1ccccc1)c1ccc(OCc2ccccc2)cc1`, the MIC worked out at 12.5 µg/mL (≈ 33.5 µM) in data set [1], 25 µg/mL (≈ 66.9 µM) in data set [2], 25 µg/mL (≈ 66.9 µM) in data set [3] and 50 µg/mL (≈ 134 µM) in data set [4].
For `CCOC(=O)/C(=C/Nc1ccccc1)c1ccc(OCc2ccccc2)cc1`, the MIC in data set [1] was 6.25 µg/mL (≈ 16.7 µM); in data set [2], 6.25 µg/mL (≈ 16.7 µM); in data set [3], 25 µg/mL (≈ 66.9 µM); in data set [4], 25 µg/mL (≈ 66.9 µM).
Consider `NC[C@H]1O[C@H](O[C@H]2[C@H](O)[C@@H](O[C@H]3O[C@H](CO)[C@@H](O)[C@H](N)[C@H]3O)[C@H](N)C[C@@H]2N)[C@H](N)[C@@H](O)[C@@H]1O` [BEKANAMYCIN], for which the MIC was determined as 3.12 µg/mL (≈ 6.46 µM) in data set [1], 3.12 µg/mL (≈ 6.46 µM) in data set [2], 0.39 µg/mL (≈ 0.807 µM) in data set [3] and 1.56 µg/mL (≈ 3.23 µM) in data set [4].
